The list is not random: actives were taken first. Their share in the collection is about 1.3%.
PP5 primary: PP5 (human) phosphatase inhibition; P53041; actives 0.18% (n = 320,000); inhibition, % at 6.7 µM; purified PP5c, OMFP substrate fluorescence; AID 1987;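 active = inhibition above the campaign's mean inhibition across all tested compounds plus 3 SD, cut at about 9.5% in these data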;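 note: 0% = DMSO only and 100% = 100 µM cantharidin control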
Target sequence (P53041 whole entry, looked up): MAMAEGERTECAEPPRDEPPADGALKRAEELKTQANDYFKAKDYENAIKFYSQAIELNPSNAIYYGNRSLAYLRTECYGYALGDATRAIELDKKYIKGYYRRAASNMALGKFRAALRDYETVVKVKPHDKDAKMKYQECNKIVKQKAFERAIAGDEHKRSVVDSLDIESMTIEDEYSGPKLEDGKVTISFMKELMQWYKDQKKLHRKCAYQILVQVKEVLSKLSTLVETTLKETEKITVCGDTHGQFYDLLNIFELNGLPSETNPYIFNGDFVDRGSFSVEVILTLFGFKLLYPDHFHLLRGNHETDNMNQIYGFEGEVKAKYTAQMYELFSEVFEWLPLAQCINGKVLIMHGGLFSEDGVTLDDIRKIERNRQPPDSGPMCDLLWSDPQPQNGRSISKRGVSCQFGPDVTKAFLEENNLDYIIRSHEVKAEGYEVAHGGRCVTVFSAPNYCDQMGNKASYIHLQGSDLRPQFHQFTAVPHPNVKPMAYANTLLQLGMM
PP1 counter: blocks human PP1-alpha phosphatase, a PP5 counter-screen; purified PP1alpha, OMFP fluorescence; inhibition, % at 6.7 µM; actives 0.9% (n = 320,000);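 active = inhibition above the mean inhibition of all tested compounds plus 3 SD, computed separately for each screening campaign, cut at about 15% in these data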
NR2E3 ag-1: human photoreceptor-specific nuclear receptor agonism; CHO-S Gal4-NCOR/VP16-NR2E3 two-hybrid, luciferase; Q9Y5X4; inhibition of corepressor binding, % at 3.98 µM; actives 0.35% (n = 360,000);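 active = inhibition above the mean of all tested compounds plus 3 SD, cut at about 70% in these data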;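 note: 0% = DMSO with NR2E3 transfected cells and 100% = cells lacking NR2E3 construct; higher means lower luciferase signal from less NR2E3 corepressor binding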
NR2E3 ag-2: NR2E3 (human) agonism | GST-NR2E3/biotin-RetCOR TR-FRET, 1536-well | Q9Y5X4 | inhibition of corepressor binding, % at 4.78 µM | AID 2300 | actives 0.12% (n = 320,000);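 active = percent inhibition above the cutoff of mean plus 3 SD of all tested compounds, set per screening campaign, cut at about 20% in these data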;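 note: 0% = DMSO wells and 100% = biotin wells as full block of FRET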
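System: GST-tagged NR2E3 plus biotinylated RetCOR corepressor; Amount: 1.35 nM GST-tagged NR2E3 final; Dosing: single nominal compound dose of 4.8 µM; Schedule: 5 h incubation at 4 °C; Technique: TR-FRET with europium anti-GST and streptavidin-D2, 340 nm excitation; Controls: biotin wells as high control, 0.6% DMSO wells as low control.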
PP5 conf: confirmation of human PP5 phosphatase inhibitors; actives 22% (n = 460); shares compounds with PP5 primary; Purified PP5, fluorogenic phosphatase substrate, fluorescence; inhibition, % at 6.7 µM; in the data active = inhibition above about 9.5%
PP1 inh counter: counter-screen for PP5 inhibitors: human PP1 phosphatase inhibition | shares compounds with PP5 primary | PP1 enzyme, fluorescent phosphatase substrate | inhibition, % at 6.7 µM | actives 4% (n = 460); in the data active = inhibition above about 16%
Starred values were filed as active, the others as inactive; · = not tested or not shown.

SMILES	PP5 primary	PP1 counter	NR2E3 ag-1	NR2E3 ag-2	PP5 conf	PP1 inh counter
Cc1onc(-c2ccccc2)c1C(=O)NNC(=S)NC(=O)c1ccc(Br)cc1	-0.5	5.9	-9.1	-1.6	·	·
COc1ccc(C(=O)NC(=S)Nc2ccc3oc(=O)ccc3c2)cc1[N+](=O)[O-]	2.8	9.8	-21.6	1.6	·	·
O=C1c2ccccc2C(=O)c2c(O)c(O)cc(O)c21	·	·	-19.4	·	·	·
CN(C)c1cc(N/N=C\c2ccccc2)nc(N(C)C)n1	15.8*	0.2	23.1	-4.4	38.3*	7.0
O=C(CN1C(=O)NC(c2ccccc2)(c2ccccc2)C1=O)Nc1cccnc1Cl	11.8*	-1.1	-22.8	0.6	-4.8	-3.6
CCCCCCOc1ccc(C(=O)n2cnc(N)n2)cc1	12.1*	7.0	-28.1	3.9	3.0	7.5
O=C(c1cc(-c2ccc(Cl)cc2)n(-c2ccc(Cl)cc2)n1)N1CCOCC1	13.2*	-1.1	3.4	2.6	-2.9	-1.5
Cc1cc(C2(c3ccc(O)c(C)c3)C(=O)Nc3ccccc32)ccc1O	15.7*	8.2	-11.4	-0.1	6.0	5.2
COc1cc(OC)cc(C(=O)NCCOc2ccccc2)c1	-0.1	-0.9	-93.1	2.5	·	·
Cc1c(N=c2c(=O)c3ccccc3c2=O)c(=O)n(-c2ccccc2)n1C	12.7*	2.4	·	-4.7	34.6*	12.3
CCc1nc2c(OCc3ccc(C(F)(F)F)cc3)cccn2c1N(C=O)Cc1ccc(OC)cc1	·	·	-17.0	·	·	·
Cc1ccc2nc(-c3cccnc3)c(Nc3ccccc3C)n2c1	1.9	-2.0	8.6	3.3	·	·
COc1ccc(OC)c(NC(=O)Nc2nnc(COCCO)s2)c1	·	·	-13.7	·	·	·
O=C(N=Nc1c(O)[nH]c2ccc(F)cc12)c1ccc(NS(=O)(=O)c2cccs2)cc1	1.2	-0.5	-7.1	0.9	·	·
COCC(=O)OCC(=O)N1N=C(c2ccc(Cl)cc2)CC1c1ccco1 (centres undefined)	1.1	-1.6	-17.1	3.8	·	·
Cc1ccc(S(=O)(=O)Nc2ccc(NC(=O)Nc3cccc(C(F)(F)F)c3)cc2)cc1	10.7*	4.2	4.9	-0.7	4.5	3.1
Cc1ccc(S(=O)(=O)N(CC(=O)N2CCN(c3ccc(F)cc3)CC2)C2CCCCC2)cc1	10.5*	0.2	8.4	-1.6	-3.6	-3.4
O=C(Nc1ccc(F)c(Cl)c1)c1ccc2sc([C@H]3C[C@H](O)[C@@H](CO)O3)nc2c1	·	·	-91.6	·	·	·
O=C(OCC(=O)N1CCC(Cc2ccccc2)CC1)c1cncc(Br)c1	·	·	13.0	·	·	·
Cc1ccc(C(=O)O/N=C(\N)c2ccccn2)cc1	0.8	1.2	-75.1	1.1	·	·
COc1ccc(OCCNC(=O)c2cccc(Oc3ccc(C(F)(F)F)cc3[N+](=O)[O-])c2)cc1	10.5*	2.7	2.1	1.4	2.6	-2.6
COc1ccc(CCNC(=O)CSc2nc3[nH]ncc3c(=O)n2-c2ccc(C)c(Cl)c2)cc1OC	·	·	15.1	·	·	·
Cc1ccc(/C=C2\SC(N3CCN(C(c4ccccc4)c4ccccc4)CC3)=NC2=O)o1	1.8	17.4*	-5.3	1.5	·	·
O=C(CSc1nnc(-c2ccc(F)cc2)c2ccccc12)Nc1ccccc1	5.0	14.7	-19.9	1.5	·	·
CCC(=O)Nc1cccc(NC(=O)CSc2nnc(-c3ccc(NS(C)(=O)=O)cc3)n2CC)c1	9.7*	2.4	8.5	-1.0	-4.2	-5.0
SMILES	PP5 primary	PP1 counter	NR2E3 ag-1	NR2E3 ag-2	PP5 conf	PP1 inh counter
Cc1cc(C)n(C(=O)/C(C#N)=N/Nc2cc(Cl)cc(Cl)c2)n1	1.5	-3.6	0.6	-3.5	·	·
Cn1c(=O)c2[nH]c(-c3cccnc3)nc2n(C)c1=O	13.7*	-1.8	-11.6	-4.2	-4.1	-3.5
Oc1ccccc1/C=N/Nc1cc(N2CCCC2)nc(N2CCCC2)n1	13.7*	7.8	-43.9	-0.4	44.1*	6.3
O=C(NNC(=O)c1ccc[nH]1)Nc1cc(Cl)cc(Cl)c1	15.8*	8.1	-10.9	0.1	-2.9	-8.2
O=C(NC(NNc1ccc([N+](=O)[O-])cc1)(C(F)(F)F)C(F)(F)F)c1ccccc1Cl	2.9	-0.3	-11.5	3.9	·	·
COC(=O)/C(=C\c1c[nH]c2ccccc12)NC(C)=O	2.2	15.8*	16.0	3.7	·	·
Cc1ccsc1/C=N/NC(=O)c1c[nH]c2ccccc12	1.3	-0.7	-53.2	-6.3	·	·
Cc1ccc(C(=O)NC2(O)C(=O)c3ccccc3C2=O)cc1C	15.0*	1.7	-12.0	-5.2	41.2*	4.0
COc1ccccc1C1CCCN1Cc1nc(-c2ccc(C)s2)oc1C (centres undefined)	2.5	3.5	-48.4	-2.4	·	·
CC1(OC(=O)C2CCCC2)C(=O)C=C2C=C(c3ccsc3)N(CC3CC3)C=C2C1=O (centres undefined)	-6.9	1.1	4.4	1.4	·	·
O=C(Cc1ccc(S(=O)(=O)N2CCOCC2)s1)Nc1cc(C(F)(F)F)cc(C(F)(F)F)c1	9.7*	6.7	22.3	2.1	13.2*	8.6
N#C/C(=N\Nc1ccccc1)C(N)=S	-2.1	-3.7	10.4	-9.2	·	·
COCCn1c(C)cc(C2=NNC(=Nc3ccccc3)SC2)c1C	-3.8	8.9	23.1	0.7	·	·
COc1cccc(C(=O)Oc2cc3c4c(c2)C(C)=CC(C)(C)N4C(=O)C3=O)c1	5.0	17.4*	-16.5	3.4	·	·
O=C1OCCC1Sc1nnc(-c2cccc(Br)c2)o1 (centres undefined)	12.2*	-3.6	5.6	3.7	-3.4	-3.4
O=C1C(Cl)=C(N2CCN(c3ccccc3[N+](=O)[O-])CC2)C(=O)c2ccccc21	13.6*	9.5	-21.7	0.2	24.4*	4.9
COc1ccc(C2C3=C(CC(C)(C)CC3=O)Oc3ncn(Cc4ccccc4)c(=N)c32)cc1 (centres undefined)	10.9*	4.4	-18.5	-1.5	-2.6	-3.2
Cc1cc(OCC(F)(F)C(F)(F)C(F)(F)C(F)(F)C(F)(F)C(F)F)nc(N)n1	15.2*	7.9	-4.0	3.6	9.5	11.4
O=C(O)c1cc(N/N=C/c2ccncc2)ccc1Cl	10.9*	-7.6	-39.6	1.1	-0.3	-2.1
CC(C)C[C@H](NC(=O)c1nc[nH]c1C(=O)N[C@@H](CC(C)C)C(=O)OC(C)(C)C)C(=O)OC(C)(C)C	10.2*	4.0	1.4	2.7	5.8	6.8
CCOc1ccc(C(=O)Nc2ccc(N3CCCC3)cc2)cc1	0.8	8.3	-9.0	-2.3	·	·
CC1(C)C=Cc2c(ccc3c2OC[C@H](c2ccc(O)cc2O)C3)O1	9.6*	4.5	-63.4	3.5	7.7	4.7

Screens: PubChem, The Scripps Research Institute Molecular Screening Center
